In ChEMBL document CHEMBL2040734, “Benzothiazoles: search for anticancer agents” (2012):

What was measured:
Type in all cases: functional
SK-OV-3 [1] = assay: Cytotoxicity against human SKOV3 cells assessed as cell growth at 0.01 uM after 48 hrs by sulforhodamine B assay; conditions: SK-OV-3, 48 h, read-out: Activity
786-0 = assay: Cytotoxicity against human 786-0 cells assessed as cell growth at 0.01 uM after 48 hrs by sulforhodamine B assay; conditions: 786-0, 48 h, read-out: Activity
How it was run: (§1)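 NCI-60 five-dose screen. Cells were grown in RPMI 1640 with 5% FBS and 2 mM L-glutamine and preincubated 24 h. Compound (DMSO stock) was tested at 0.01, 0.1, 1, 10 and 100 µM for 48 h at 37 °C. Cells were fixed in situ with cold TCA (final 10%) and stained with 0.4% SRB. A515 was read, and percent growth was calculated against time-zero and control plates.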

CAKI-1 = assay: Cytotoxicity against human Caki1 cells assessed as cell growth at 0.01 uM after 48 hrs by sulforhodamine B assay; conditions: CAKI-1, 48 h, read-out: Activity; how it was run: as §1
MCF7 = assay: Cytotoxicity against human MCF7 cells assessed as cell growth at 0.01 uM after 48 hrs by sulforhodamine B assay; conditions: MCF7, 48 h, read-out: Activity
HL-60(TB) = assay: Cytotoxicity against human HL-60(TB) cells assessed as cell growth at 0.1 uM after 48 hrs by sulforhodamine B assay; conditions: HL-60, 48 h, read-out: Activity
How it was run: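 NCI five-dose screen on the HL-60(TB) leukaemia line, grown in RPMI 1640 with 5% FBS and 2 mM L-glutamine and plated for 24 h before dosing. DMSO stocks were diluted in medium. Cells were exposed 48 h at 37 °C, then settled cells were fixed in 16% TCA (final) and stained with SRB, absorbance 515 nm. Percent growth = (Ti−Tz)/(C−Tz)×100, or (Ti−Tz)/Tz×100 when Ti<Tz.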

SNB-75 = assay: Cytotoxicity against human SNB75 cells assessed as cell growth at 0.1 uM after 48 hrs by sulforhodamine B assay; conditions: SNB-75, 48 h, read-out: Activity
SK-OV-3 [2] = assay: Cytotoxicity against human SKOV3 cells assessed as cell growth at 0.1 uM after 48 hrs by sulforhodamine B assay; conditions: SK-OV-3, 48 h, read-out: Activity
A498 = assay: Cytotoxicity against human A498 cells assessed as cell growth at 0.1 uM after 48 hrs by sulforhodamine B assay; conditions: A498, 48 h, read-out: Activity; how it was run: as §1
SN12C = assay: Cytotoxicity against human SN12C cells assessed as cell growth at 100 uM after 48 hrs by sulforhodamine B assay; conditions: read-out: Activity
NCI-H460 = assay: Cytotoxicity against human NCI-H460 cells assessed as cell growth at 1 uM after 48 hrs by sulforhodamine B assay; conditions: NCI-H460, 48 h, read-out: Activity
HT-29 = assay: Cytotoxicity against human HT-29 cells assessed as cell growth at 1 uM after 48 hrs by sulforhodamine B assay; conditions: HT-29, 48 h, read-out: Activity
How it was run: (§2)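 Five-dose NCI panel run at 0.01, 0.1, 1, 10 and 100 µM. Cells were in RPMI 1640 with 5% FBS and 2 mM L-glutamine, seeded at 5000–40,000 cells/well and pre-incubated 24 h. Drug was diluted from a DMSO stock into medium with 50 µg/ml gentamicin. Exposure was 48 h at 37 °C, 5% CO2. Cells were fixed with cold TCA and stained with 0.4% SRB, read at 515 nm. Percent growth came from time-zero, control and test absorbances.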

OVCAR-5 = assay: Cytotoxicity against human OVCAR5 cells assessed as cell growth at 1 uM after 48 hrs by sulforhodamine B assay; conditions: OVCAR-5, 48 h, read-out: Activity
SK-MEL-2 = assay: Cytotoxicity against human SK-MEL-2 cells assessed as cell growth at 10 uM after 48 hrs by sulforhodamine B assay; conditions: SK-MEL-2, 48 h, read-out: Activity
IGROV-1 = assay: Cytotoxicity against human IGROV1 cells assessed as cell growth at 10 uM after 48 hrs by sulforhodamine B assay; conditions: IGROV-1, 48 h, read-out: Activity
TK-10 = assay: Cytotoxicity against human TK10 cells assessed as cell growth at 10 uM after 48 hrs by sulforhodamine B assay; conditions: TK-10, 48 h, read-out: Activity
UO-31 = assay: Cytotoxicity against human UO31 cells assessed as cell growth at 10 uM after 48 hrs by sulforhodamine B assay; conditions: UO-31, 48 h, read-out: Activity
[3] = Cytotoxicity against human Hs 578T cells assessed as cell growth at 10 uM after 48 hrs by sulforhodamine B assay; conditions: read-out: Activity; how it was run: as §2
MDA-MB-468 [4] = assay: Cytotoxicity against human MDA-MB-468 cells assessed as cell growth at 10 uM after 48 hrs by sulforhodamine B assay; conditions: MDA-MB-468, 48 h, read-out: Activity
HOP-62 = assay: Cytotoxicity against human HOP62 cells assessed as cell growth at 100 uM after 48 hrs by sulforhodamine B assay; conditions: HOP-62, 48 h, read-out: Activity; how it was run: as §2
NCI-H23 = assay: Cytotoxicity against human NCI-H23 cells assessed as cell growth at 100 uM after 48 hrs by sulforhodamine B assay; conditions: NCI-H23, 48 h, read-out: Activity
NCI-H522 = assay: Cytotoxicity against human NCI-H522 cells assessed as cell growth at 10 '-5 M after 48 hrs by sulforhodamine B assay; conditions: NCI-H522, 48 h, read-out: Activity
OVCAR-8 = assay: Cytotoxicity against human OVCAR8 cells assessed as cell growth at 10 '-5 M after 48 hrs by sulforhodamine B assay; conditions: OVCAR-8, 48 h, read-out: Activity
PC-3 = assay: Cytotoxicity against human PC3 cells assessed as cell growth at 10 '-5 M after 48 hrs by sulforhodamine B assay; conditions: PC-3, 48 h, read-out: Activity
MDA-MB-468 [5] = assay: Cytotoxicity against human MDA-MB-468 cells assessed as cell growth at 10 '-5 M after 48 hrs by sulforhodamine B assay; conditions: MDA-MB-468, 48 h, read-out: Activity
SR = assay: Growth inhibition of human SR cells after 48 hrs by sulforhodamine B assay; conditions: for CC50: read-out: LC50 (the source's name)
How it was run: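 Leukemia suspension lines were grown in RPMI 1640 with 5% FBS and 2 mM L-glutamine and plated at 5000–40,000 cells/well with 24 h preincubation. They were treated at 0.01, 0.1, 1, 10 and 100 µM (DMSO stock) for 48 h at 37 °C. Settled cells were fixed with 80% TCA (16% final) and stained with 0.4% SRB in 1% acetic acid, then read at 515 nm. GI50 was calculated against time-zero and control wells.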

A549 = assay: Cytotoxicity against human A549 cells assessed as cell growth at 10 '-5 M after 48 hrs by sulforhodamine B assay; conditions: A549, 48 h, read-out: Activity
How it was run: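 Primary NCI-60 single-dose screen at 10 µM. Cells were grown in RPMI 1640 with 5% FBS and 2 mM L-glutamine and plated 24 h before drug addition. Compound was solubilized in DMSO, then exposed for 48 h at 37 °C under 5% CO2. Cells were TCA-fixed and stained with SRB, and absorbance was read at 515 nm. Growth was expressed relative to time-zero and untreated controls.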

Cc1ccc2nc(Nc3c(C)cccc3C)sc2c1
growth at 0.01 µM (SK-OV-3 [1]): 101% | growth at 0.01 µM (786-0): 97% | growth at 0.01 µM (CAKI-1): 93% | growth at 0.01 µM (MCF7): 90% | growth at 0.1 µM (HL-60(TB)): 106% | growth at 0.1 µM (SNB-75): 61% | growth at 0.1 µM (SK-OV-3 [2]): 104% | growth at 0.1 µM (A498): 68% | growth at 100 µM (SN12C): 52% | growth at 1 µM (NCI-H460): 81% | growth at 1 µM (HT-29): 39% | growth at 1 µM (OVCAR-5): 79% | growth at 10 µM (SK-MEL-2): 48% | growth at 10 µM (IGROV-1): 42% | growth at 10 µM (TK-10): 71% | growth at 10 µM (UO-31): 49% | growth at 10 µM [3]: 40% | growth at 10 µM (MDA-MB-468 [4]): 9% | growth at 100 µM (HOP-62): 10% | growth at 100 µM (NCI-H23): 65% | growth at 10 µM (NCI-H522): 19.7% | growth at 10 µM (OVCAR-8): 56.4% | growth at 10 µM (PC-3): 40.4% | growth at 10 µM (MDA-MB-468 [5]): 2.04% | GI50 (SR): 0.412 µM | TGI (SR): > 100 µM | CC50 (SR): > 100 µM | growth at 10 µM (A549): 32.6%

Clc1cccc(Cl)c1Nc1nc2cccc(Cl)c2s1
growth at 0.01 µM (SK-OV-3 [1]): 101% | growth at 0.01 µM (786-0): 106% | growth at 0.01 µM (CAKI-1): 92% | growth at 0.01 µM (MCF7): 90% | growth at 0.1 µM (HL-60(TB)): 103% | growth at 0.1 µM (SNB-75): 85% | growth at 0.1 µM (SK-OV-3 [2]): 99% | growth at 0.1 µM (A498): 67% | growth at 100 µM (SN12C): -84% | growth at 1 µM (NCI-H460): 67% | growth at 1 µM (HT-29): 65% | growth at 1 µM (OVCAR-5): 79% | growth at 10 µM (SK-MEL-2): -64% | growth at 10 µM (IGROV-1): -55% | growth at 10 µM (TK-10): -86% | growth at 10 µM (UO-31): -91% | growth at 10 µM [3]: -41% | growth at 10 µM (MDA-MB-468 [4]): -73% | growth at 100 µM (HOP-62): -75% | growth at 100 µM (NCI-H23): -58% | growth at 10 µM (NCI-H522): -64% | growth at 10 µM (OVCAR-8): -13.8% | growth at 10 µM (PC-3): 4.1% | growth at 10 µM (MDA-MB-468 [5]): -25.6% | GI50 (SR): 1.03 µM | TGI (SR): 3.24 µM | CC50 (SR): > 100 µM | growth at 10 µM (A549): 0.55%
